For 8 compounds, inhibition, IC50 and viability results are on record in ChEMBL document CHEMBL4138279, “Probing the Antiallergic and Anti-inflammatory Activity of Biflavonoids and Dihydroflavonols from Dietes bicolor” (J Nat Prod, 2018).

For data set [1], the system named is Neutrophil. The data set can be described thus: Antiinflammatory activity in human neutrophils assessed as inhibition of fMLP/CB-induced elastase release at 10 uM pretreated for 5 mins followed by fMLP/CB stimulation using MeO-Suc-Ala-Ala-Pro-Val-p-nitroanilide as substrate relative to control. It counts as functional. In a few lines: (§1)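 Elastase release from fMLF/cytochalasin B-activated human neutrophils, isolated from venous blood of healthy volunteers aged 20−30, measured with N-methoxysuccinyl-Ala-Ala-Pro-Val-p-nitroanilide as substrate. Pure compounds were tested at 0.3 to 10 μM. Results are IC50 or % inhibition at 10 μM relative to fMLF/CB control, mean ± SEM (n = 3−4).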

Data set [2] concerns Neutrophil. The data set can be described thus: Antiinflammatory activity in human neutrophils assessed as inhibition of fMLP/CB-induced elastase release pretreated for 5 mins followed by fMLP/CB stimulation using MeO-Suc-Ala-Ala-Pro-Val-p-nitroanilide as substrate. It counts as functional, cell-based. In a few lines: as §1
Data set [3] has as its system Neutrophil. The data set can be described thus: Anti-inflammatory activity in human neutrophils assessed as inhibition of fMLP/CB-induced superoxide anion generation pretreated for 5 mins followed by cytochalasin B addition for 3 mins and subsequent fMLP stimulation for 10 mins by superoxide dismutase inhibitable reduction of ferricytochrome c based spectrophotometric assay. It counts as functional, cell-based. The essentials:
(§2)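 Human neutrophils isolated from venous blood of healthy adult volunteers (20−30 years), stimulated with fMLF/cytochalasin B. Superoxide anion was measured as ferricytochrome c reduction. Pure compounds were tested at 0.3 to 10 μM. IC50 was taken as the concentration giving 50% inhibition, and single-point values as % inhibition at 10 μM versus fMLF/CB control. Mean ± SEM, n = 3−4.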

For data set [4], the system named is Neutrophil. The data set can be described thus: Anti-inflammatory activity in human neutrophils assessed as inhibition of fMLP/CB-induced superoxide anion generation at 10 uM pretreated for 5 mins followed by cytochalasin B addition for 3 mins and subsequent fMLP stimulation for 10 mins by superoxide dismutase inhibitable reduction of ferricytochrome c based spectrophotometric assay relative to control. It counts as functional. The essentials:
as §2

In data set [5] the test system is RBL-2H3. The data set can be described thus: Antiallergic activity in anti-DNP IgE-sensitized rat RBL2H3 cells assessed as inhibition of DNP-BSA-induced beta hexosaminidase release pretreated for 10 mins followed by DNP-BSA addition measured after 10 mins by p-NAG substrate based assay. It counts as functional, cell-based.
The test system of data set [6] is RBL-2H3. The data set can be described thus: Antiallergic activity in rat RBL2H3 cells assessed as inhibition of A23187-induced beta hexosaminidase release at 100 uM pretreated for 20 hrs followed by A23187 addition measured after 1 hr by p-NAG substrate based assay relative to control. It counts as functional. In a few lines: (§3)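 Degranulation assay: RBL-2H3 cells were seeded at 2 × 10^4 cells/well overnight and exposed to compounds (1 to 400 μM) for 20 h. They were then activated with calcium ionophore A23187 (1 μM). Released β-hexosaminidase was quantified using p-NAG substrate and expressed as % inhibition relative to A23187 control, mean ± SD (n = 3).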

For data set [7], the system named is RBL-2H3. The data set can be described thus: Antiallergic activity in anti-DNP IgE-sensitized rat RBL2H3 cells assessed as inhibition of DNP-BSA-induced beta hexosaminidase release at 1 uM pretreated for 20 hrs followed by anti-DNP IgE-sensitization for 2 hrs and subsequent DNP-BSA addition measured after 1 hr by p-NAG substrate based assay relative to control. It counts as functional. In a few lines:
(§4)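 RBL-2H3 cells in DMEM with 10% FBS at 37 °C and 5% CO2 were seeded at 3 × 10^4 cells/well overnight, then treated 20 h with compounds (1 to 400 μM). Cells were sensitized with anti-DNP IgE (1 μg/mL, at least 2 h) and challenged with DNP-BSA (100 ng/mL) for 1 h. β-Hexosaminidase was read with p-NAG substrate as % inhibition versus antigen control. Mean ± SD, n = 3.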

The subject of data set [8] is RBL-2H3. The data set can be described thus: Antiallergic activity in rat RBL2H3 cells assessed as inhibition of A23187-induced beta hexosaminidase release at 200 uM pretreated for 20 hrs followed by A23187 addition measured after 1 hr by p-NAG substrate based assay relative to control. It counts as functional. In a few lines: as §3
Data set [9] has as its system RBL-2H3. The data set can be described thus: Antiallergic activity in rat RBL2H3 cells assessed as inhibition of A23187-induced beta hexosaminidase release at 10 uM pretreated for 20 hrs followed by A23187 addition measured after 1 hr by p-NAG substrate based assay relative to control. It counts as functional. In a few lines:
as §3

In data set [10] the test system is RBL-2H3. The data set can be described thus: Antiallergic activity in anti-DNP IgE-sensitized rat RBL2H3 cells assessed as inhibition of DNP-BSA-induced beta hexosaminidase release at 10 uM pretreated for 20 hrs followed by anti-DNP IgE-sensitization for 2 hrs and subsequent DNP-BSA addition measured after 1 hr by p-NAG substrate based assay relative to control. It counts as functional. In a few lines: as §4

The subject of data set [11] is RBL-2H3. The data set can be described thus: Antiallergic activity in anti-DNP IgE-sensitized rat RBL2H3 cells assessed as inhibition of DNP-BSA-induced beta hexosaminidase release at 100 uM pretreated for 20 hrs followed by anti-DNP IgE-sensitization for 2 hrs and subsequent DNP-BSA addition measured after 1 hr by p-NAG substrate based assay relative to control. It counts as functional. In a few lines:
as §4

Data set [12] is described as follows: Cytotoxicity against rat RBL2H3 cells assessed as cell viability at 400 uM after 24 hrs by MTT assay relative to control. It counts as cell-based. The settings on record: RBL-2H3 cells, read-out: Activity. The essentials: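 Viability of RBL-2H3 cells, cultured in DMEM with 10% FBS at 37 °C and 5% CO2, was determined by MTT after exposure to pure compounds at 400 μM. It is expressed as % of untreated control, mean ± SD (n = 3). Viability below 80% was classed as cytotoxic.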
For orientation: Formazan colour is commonly taken as a measure of viable cells.

For data set [13], the system named is RBL-2H3. The data set can be described thus: Antiallergic activity in rat RBL2H3 cells assessed as inhibition of A23187-induced beta hexosaminidase release at 1 uM pretreated for 20 hrs followed by A23187 addition measured after 1 hr by p-NAG substrate based assay relative to control. It counts as functional. The essentials:
as §3

For data set [14], the system named is RBL-2H3. The data set can be described thus: Antiallergic activity in anti-DNP IgE-sensitized rat RBL2H3 cells assessed as inhibition of DNP-BSA-induced beta hexosaminidase release at 200 uM pretreated for 20 hrs followed by anti-DNP IgE-sensitization for 2 hrs and subsequent DNP-BSA addition measured after 1 hr by p-NAG substrate based assay relative to control. It counts as functional. In a few lines: as §4

The test system of data set [15] is RBL-2H3. The data set can be described thus: Antiallergic activity in anti-DNP IgE-sensitized rat RBL2H3 cells assessed as inhibition of DNP-BSA-induced beta hexosaminidase release at 10 nM pretreated for 20 hrs followed by anti-DNP IgE-sensitization for 2 hrs and subsequent DNP-BSA addition measured after 1 hr by p-NAG substrate based assay relative to control. It counts as functional.

Data set [16] deals with RBL-2H3. The data set can be described thus: Antiallergic activity in rat RBL2H3 cells assessed as inhibition of A23187-induced beta hexosaminidase release at 10 nM pretreated for 20 hrs followed by A23187 addition measured after 1 hr by p-NAG substrate based assay relative to control. It counts as functional.
Another data set addresses T1, Neutrophil elastase (Homo sapiens, UniProt P08246).
T1 sequence (P08246 whole entry): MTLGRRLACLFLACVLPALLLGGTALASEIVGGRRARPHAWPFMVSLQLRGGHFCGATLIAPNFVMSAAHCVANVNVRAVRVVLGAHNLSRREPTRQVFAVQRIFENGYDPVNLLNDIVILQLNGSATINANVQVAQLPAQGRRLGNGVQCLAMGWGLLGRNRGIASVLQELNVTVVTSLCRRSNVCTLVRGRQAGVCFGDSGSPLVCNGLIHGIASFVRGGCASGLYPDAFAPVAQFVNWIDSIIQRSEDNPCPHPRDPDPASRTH
The data set can be described thus: Inhibition of human neutrophil elastase using N-Methoxysuccinyl-Ala-Ala-Pro-Val-p-nitroanilid as substrate measured after 1 hr.

Data set [17] relates to RBL-2H3. The data set can be described thus: Antiallergic activity in anti-DNP IgE-sensitized rat RBL2H3 cells assessed as inhibition of DNP-BSA-induced beta hexosaminidase release at 400 uM pretreated for 20 hrs followed by anti-DNP IgE-sensitization for 2 hrs and subsequent DNP-BSA addition measured after 1 hr by p-NAG substrate based assay relative to control. It counts as functional. In a few lines: as §4

The subject of data set [18] is RBL-2H3. The data set can be described thus: Antiallergic activity in rat RBL2H3 cells assessed as inhibition of A23187-induced beta hexosaminidase release at 400 uM pretreated for 20 hrs followed by A23187 addition measured after 1 hr by p-NAG substrate based assay relative to control. It counts as functional. The essentials:
as §3

Usually inhibition stands for the change of the read-out against control, counted positive when it falls. The IC50 is the midpoint of a concentration-inhibition curve.

Regarding `O=c1cc(N2CCOCC2)oc2c(-c3ccccc3)cccc12` [LY-294002], the inhibition at 10 µM came out at 71.5% with Neutrophil [1] and 96.5% in the data set on Neutrophil [4]. Also, the IC50 in the data set on Neutrophil [2] turned out to be 3440 nM; with Neutrophil [3], 1250 nM.

Turning to `COc1c2c(cc3c1C(=O)[C@H](O)[C@@H](c1ccccc1)O3)OCO2` (relative stereo), the IC50 in the data set with RBL-2H3 [5] was > 100000 nM.

As for `COc1cc(O)c2c(=O)c(-c3ccc(O)c(OC)c3)coc2c1`, the inhibition at 100 µM worked out at 23.7% with RBL-2H3 [6] and 9% in the data set on RBL-2H3 [11]. Also, the figures for the inhibition at 1 µM in the data set on RBL-2H3 [7] and in the data set with RBL-2H3 [13] were 2.3% and 0.3%, respectively. Further, the inhibition at 200 µM worked out at 22.7% in the data set with RBL-2H3 [8] and 18% in the data set with RBL-2H3 [14]. Moreover, the inhibition at 10 µM in the data set with RBL-2H3 [9] is 1.7%; in the data set on Neutrophil [1], 27.1%; in the data set with RBL-2H3 [10] it was 1.3%; in the data set on Neutrophil [4], 48.9%. Further, the IC50 was > 100000 nM in the data set on RBL-2H3 [5], > 10000 nM with Neutrophil [2] and > 10000 nM with Neutrophil [3]. In addition, the viability at 24 h, 400 µM in [12] stood at 69%.

For `COc1cc(OC)c2c(c1)O[C@H](c1ccccc1)[C@@H](O)C2=O` (relative stereo), the IC50 with RBL-2H3 [5] is > 100000 nM.

For the compound `C[C@@H]1C[C@H]2[C@@H]3CCC4=CC(=O)C=C[C@]4(C)[C@@]3(F)[C@@H](O)C[C@]2(C)[C@@]1(O)C(=O)CO` [DEXAMETHASONE], the results for the inhibition at 0.01 µM with RBL-2H3 [15] and in the data set with RBL-2H3 [16] were 79.7% and 80.7%, respectively.

For `O=c1cc(-c2ccc(O)c(-c3c(O)cc4oc(-c5ccc(O)cc5)cc(=O)c4c3O)c2)oc2cc(O)cc(O)c12` [ROBUSTAFLAVONE], the inhibition at 100 µM turned out to be 6% in the data set on RBL-2H3 [6] and 2.7% with RBL-2H3 [11]. Besides, the IC50 on Neutrophil elastase was found to be 1330 nM; with Neutrophil [2], 450 nM; in the data set on Neutrophil [3] it was 1010 nM. The inhibition at 1 µM with RBL-2H3 [7] stood at 4%; in the data set with RBL-2H3 [13], 2.3%. Also, the inhibition at 200 µM in the data set on RBL-2H3 [8] is 2.7%; in the data set on RBL-2H3 [14] it was 3%. Further, the inhibition at 10 µM came to 5.3% with RBL-2H3 [9], 103% with Neutrophil [1], 3% in the data set on RBL-2H3 [10] and 105% with Neutrophil [4]. Also, the inhibition at 400 µM was 49% in the data set on RBL-2H3 [17] and 45.3% in the data set with RBL-2H3 [18]. For the same compound, the viability at 24 h, 400 µM in data set [12] is 92.3%.

For `O=c1cc(-c2ccc(O)c(-c3c(O)cc(O)c4c(=O)cc(-c5ccc(O)cc5)oc34)c2)oc2cc(O)cc(O)c12` [AMENTOFLAVONE], the inhibition at 100 µM with RBL-2H3 [6] stood at 0%; in the data set with RBL-2H3 [11] it was 2.7%. Moreover, the IC50 on Neutrophil elastase is 1270 nM; in the data set with Neutrophil [2], 750 nM; with Neutrophil [3] it was 1010 nM. Besides, the inhibition at 1 µM in the data set on RBL-2H3 [7] is 4.7%; with RBL-2H3 [13] it was 2%. Also, the inhibition at 200 µM in the data set with RBL-2H3 [8] came out at 3.3%; in the data set on RBL-2H3 [14], 7.7%. In addition, the inhibition at 10 µM with RBL-2H3 [9] worked out at 6.7%; with Neutrophil [1], 108%; with RBL-2H3 [10], 1.3%; in the data set with Neutrophil [4], 104%. For the same compound, the figures for the inhibition at 400 µM in the data set on RBL-2H3 [17] and with RBL-2H3 [18] were 50% and 42.3%, respectively. The viability at 24 h, 400 µM in data set [12] was found to be 97.7%.

Consider `COc1c(O)cc(O)c2c1O[C@H](c1ccccc1)[C@@H](O)C2=O`, for which the IC50 in the data set with RBL-2H3 [5] was > 100000 nM.
